# In the library only some 1.8% were active in any assay of this set; here they are far more common.
# SIAE inh – human SIAE inhibition, primary screen; Q9HAT2; SIAE FP-Rh probe binding, fluorescence polarization; inhibition, % at 9.66 µM; 370,000 compounds, 0.69% hits;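 active = inhibition above a cutoff: mean of compounds within the control limits plus 3 SD of those, cut at about 17% in these data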;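 also: 0% = plate median of compound wells and 100% = probe without SIAE protein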
# Target sequence (Q9HAT2 whole entry, looked up): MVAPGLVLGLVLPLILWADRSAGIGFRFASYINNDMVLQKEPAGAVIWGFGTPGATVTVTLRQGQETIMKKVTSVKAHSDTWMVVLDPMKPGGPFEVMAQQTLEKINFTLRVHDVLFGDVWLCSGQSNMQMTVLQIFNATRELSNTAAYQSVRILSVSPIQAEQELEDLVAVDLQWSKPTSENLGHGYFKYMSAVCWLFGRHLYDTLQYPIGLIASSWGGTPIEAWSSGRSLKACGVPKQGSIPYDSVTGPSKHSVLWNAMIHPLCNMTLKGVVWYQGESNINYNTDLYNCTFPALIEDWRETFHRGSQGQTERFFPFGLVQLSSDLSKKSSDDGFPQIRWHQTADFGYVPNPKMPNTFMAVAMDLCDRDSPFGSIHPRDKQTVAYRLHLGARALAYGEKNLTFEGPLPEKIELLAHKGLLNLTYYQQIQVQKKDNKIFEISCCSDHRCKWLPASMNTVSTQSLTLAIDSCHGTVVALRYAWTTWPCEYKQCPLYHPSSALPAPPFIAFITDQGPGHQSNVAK
# HTRA1 inh – HTRA1 (human) protease inhibition; Q92743; recombinant HTRA1, FP-rhodamine activity-based probe, fluorescence polarization; inhibition, % at 5.96 µM; 340,000 compounds, 0.5% hits; in the data active = inhibition above about 36%;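 also: 0% = enzyme with DMSO and 100% = wells lacking enzyme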
# DDE Tn7 FP inh – disrupts Tn7 cyclic peptide binding to fibrin D-Dimer-E complex. P02675. FP displacement of FITC-Tn7 peptide from fibrin DD(E); 0% = median of compound wells per plate. inhibition, % at 8.3 µM. 370,000 compounds, 0.13% hits. AID 720508;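 active = inhibition above the mean of compounds falling within the control limits plus 3 SD of them, cut at about 14% in these data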;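 also: 0% = plate median of compound wells and 100% = 10 µM Aha-Tn7 peptide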
#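 Test system – human fibrin DD(E) · Times – 10 min preincubation, 3 h with tracer, room temperature · Detection – fluorescence polarization of the labelled Tn7 tracer · Measure – percent inhibition normalized to high-control wells · Benchmarks – high control wells with 10 µM unlabelled Aha-Tn7 peptide (full inhibition) · Repeats – singlicate testing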
# DDE Tn6 FP inh – disrupts Tn6 cyclic peptide binding to fibrin D-Dimer-E complex; inhibition, % at 8.3 µM; Fibrin DD(E) TRITC-Tn6 fluorescence polarization displacement; 370,000 compounds, 0.21% hits; P02675; AID 720509;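 active = inhibition above a per-campaign cutoff: mean of compounds within control limits plus 3 SD, cut at about 15% in these data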;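 also: 0% = median of all compound wells on the plate and 100% = blocking peptide control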
# TCR CD3 inh – human TCR-CD3 binding inhibition; TAMRA-labeled TCR probe fluorescence, biochemical; inhibition, % at 9.4 µM; 360,000 compounds, 0.37% hits; AID 651800; in the data active = inhibition above about 19%;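 also: recombinant mutant TCR 2C K166C tagged with TAMRA read by polarization; 0% = receptor in buffer alone and 100% = receptor with positive control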
# ABHD4 inh – ABHD4 (mouse) inhibition, primary FP screen | 370,000 compounds, 0.54% hits | purified mABHD4, FP-Rh probe fluorescence polarization | inhibition, % at 8.92 µM | Q8VD66 | AID 720543;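 active = inhibition exceeding the mean over every tested compound plus 3 SD, cut at about 30% in these data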;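 also: 0% = plate median of compound wells and 100% = S159A mutant with DMSO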
#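 system = mouse ABHD4 enzyme, wild type | medium = HEPES pH 7.0, NaCl, Pluronic buffer | also added = FP-Rh probe | incubation = Enzyme–compound pre-incubation 45 min, then probe 60 min, both 25 °C | technique = fluorescence polarization, excitation 525 nm, emission 598 nm, BODIPY TMR filters | controls = S159A mutant high control, sample median low control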
# * hit, by the source's call; . = no result shown.
SMILES,SIAE inh,HTRA1 inh,DDE Tn7 FP inh,DDE Tn6 FP inh,TCR CD3 inh,ABHD4 inh
Cc1ncc(CO)c(/C=N/NC(=S)Nc2ccc(Cl)c(Cl)c2)c1O,19*,16,-6,-10,13,-14
Oc1ccc(/C=N/NC(=S)Nc2cccnc2)cc1O,7,15,3,0,24*,26
CCNC(=O)N(C)[C@H]1C[C@H]2c3[nH]c4cccc(-c5ccc6c(c5)OCO6)c4c3CCN2C[C@H]1[C@H](C)O,9,.,4,12,.,1
Cc1[nH]c2ccccc2c1/C=N/NC(=O)c1cccc(S(=O)(=O)Nc2cccc(C(F)(F)F)c2)c1,19*,31,-3,-10,5,-21
Cn1c(=O)n(C)c2cc(CNC(=O)[C@H]3O[C@@H](n4cnc5c(N)ncnc54)[C@H](O)[C@@H]3O)ccc21,6,.,-7,4,-1,2
O=C(c1ccc(F)cc1F)N(Cc1ccccn1)CC1CCCO1 (configuration not stated),-1,.,1,2,.,7
O=C(OC12CCCN(C1)/C(=C/c1ccc(Cl)cc1)C2)c1ccno1 (configuration not stated),-1,.,-3,2,.,-3
CC(=O)c1ccc(NC(=O)c2ccc3nc(-c4ccco4)c(-c4ccco4)nc3c2)cc1,.,39*,.,.,.,.
CCOc1ccc(CCN2C(=S)N([C@@H](Cc3ccc(O)cc3)CN3CCCC3CN3C(=S)NC[C@@H]3Cc3ccc(O)cc3)C[C@@H]2CC(C)C)cc1 (some centres not stated),-35,-75,2,-8,5,-20
c1ccc(CCCN2CCOCC2)cc1,2,3,0,-2,1,7
CC(C)(C)c1ccc(-c2nnc(SCC3CCCCO3)n2-c2ccc(Cl)cc2)cc1 (configuration not stated),-5,.,11,1,.,3
CCOc1ccc(/C=N/NC(=O)c2nnn(-c3nonc3N)c2-c2ccc(OCC)cc2)cc1,-4,-13,1,8,6,0
O=C(N/N=C/c1cc(Br)ccc1O)C(=O)Nc1ccccc1OC(F)(F)C(F)F,3,46*,10,5,10,14
Cc1cc(NS(=O)(=O)c2ccc(Nc3nc(-c4ccc(O)cc4)cs3)cc2)no1,-3,-1,1,-7,12,42*
CCOC(=O)c1c(NC(C)=O)sc2c(O)c(Br)cc(Br)c12,6,0,8,4,9,36*
O=[N+]([O-])c1cccc(C2=Nn3c(nnc3-c3ccccc3)SC2)c1,-2,.,5,-2,.,-1
CN1CCN(C(=O)Cn2c(=O)oc3cc(S(=O)(=O)NCc4ccccc4)ccc32)CC1,25*,2,-2,4,5,-1
CCCOC(=O)C1C2C=CC3(CN(c4ccc(Cl)c(F)c4)C(=O)C13)O2 (configuration not stated),49*,2,1,-5,-5,-1
CC[C@@]1(O)C(=O)OCc2c1cc1n(c2=O)Cc2cc3c(CN(C)C)c(O)ccc3nc2-1,12,7,30*,10,13,12
COc1cccc(-c2nnc(-c3ccc4ccccc4c3)o2)c1,-59,-25,10,-7,-4,-34
CC1(C)Oc2ccc(C(=O)NC3CCCC3)cc2NC1=O,-2,.,4,-1,.,-2
Nc1sc2c(c1C(=O)NC1CCS(=O)(=O)C1)CCCC2 (configuration not stated),22*,5,0,2,-5,21
COC(=O)C(NC(=O)c1ccccc1)=C1C=C(C)OC(C)=C1,18*,3,-1,-2,-5,0
COc1ccc2c3c([nH]c2c1)[C@]1(CCNC=O)Nc2ccccc2C1=NCC3,0,.,3,-3,.,7
Cc1ccc(NS(=O)(=O)c2ccc(NC(=O)CSc3ccc(Cl)cc3)cc2)c(C)c1,-2,-31,-2,-2,23*,-27
CC1(C)CC(=O)N(CC(=O)N2CCN(c3cccc(C(F)(F)F)c3)CC2)c2ccccc2S1(=O)=O,13,.,9,-4,.,-1
Cc1ncc(CO)c(/C=N/NC(=S)Nc2cccc(Cl)c2)c1O,.,43*,.,.,.,.
CCC(=O)OC1(C)C(=O)C=C2C=C(c3ccsc3)OC=C2C1=O (configuration not stated),.,48*,.,.,.,.

# Screening data as filed in PubChem.
